Compound activity deposited in PubChem BioAssay by several laboratories.
Arrestin-AP2 inh: blocks beta-arrestin peptide binding to AP2 adaptin; FITC-arrestin peptide / GST-AP2 beads, flow cytometry; AP2 beta2 appendage carries R879A mutation; inhibition, % at 10 µM; AID 504490; hit rate 0.31% among 340,000;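 active means inhibition above a set limit, near 3 SD of compounds lacking own fluorescence, cut at about 54% in these data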
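system = GST-tagged AP2 beta2-adaptin appendage (R879A) on 4 µm glutathione beads | reagent = FITC-labelled arrestin peptide probe, 50 nM final | schedule = compound with beads 12 min RT, then probe 1 h RT | signal = HyperCyt-sampled flow cytometry, FL1 channel, ex 488/em 535 nm | read-out = percent response from loss of bead-bound FITC fluorescence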
hiPSC survival: enhancers of human iPSC single-cell survival | hiPSC single-cell survival, ATPlite luminescence; 100% = ROCK inhibitor wells, 0% = DMSO | survival enhancement, % at 20 µM | hit rate 0.044% among 360,000 | AID 602274; in the data active means survival enhancement above about 18%;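 further: cells exposed to compounds for 16 hours before the ATP read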
H9c2 protect: myocardial damage modulation in H9c2 cells. H9c2 cardiomyocytes, H2O2 injury protection, ATPLite, 2 h. protection from H2O2 cell death, % at 20 µM. hit rate 0.63% among 360,000;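 active means compounds giving at least 50% protection of heart cells from peroxide-induced death in the single-dose screen, raw or plate-pattern-corrected value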
SENP1 inh: blocks the human SENP1 SUMO protease catalytic domain. Q9P0U3. recombinant SENP1 catalytic domain, CyPet-SUMO1-YPet FRET cleavage. inhibition, % at 10 µM. hit rate 0.21% among 360,000;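 active means inhibition at least 30% at 10 µM, raw YFP signal under a set limit, fluorescence ratio 0.5 to 1.5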
Target sequence (Q9P0U3 419-644 limits assumed): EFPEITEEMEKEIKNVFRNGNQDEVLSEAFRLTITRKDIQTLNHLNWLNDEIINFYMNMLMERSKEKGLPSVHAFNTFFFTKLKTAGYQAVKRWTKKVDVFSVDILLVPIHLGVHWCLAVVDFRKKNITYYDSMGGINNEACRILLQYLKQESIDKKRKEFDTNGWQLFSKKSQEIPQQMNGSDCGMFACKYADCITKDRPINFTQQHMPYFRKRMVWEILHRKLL
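Test system: recombinant human SENP1 catalytic domain, His6-tagged / Medium: pH 8 Tris buffer with EDTA, NaCl, BME, BSA, NP40, catalase / Also added: SUMO1 FRET substrate flanked by Cypet and Ypet, 25 nM / Times: 50 min reaction at room temperature / Signal: FRET, CFP and YFP emission / Control set: no-enzyme low control and enzyme-plus-DMSO high control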
FAS-TE inh: blocks the thioesterase domain of human fatty acid synthase | P49327 | recombinant FAS-TE, OMFH fluorogenic substrate, fluorescence endpoint | inhibition, % at 15 µM | hit rate 0.67% among 360,000;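 active means compounds whose normalised, plate-corrected inhibition of enzyme fluorescence in the single-dose primary screen is 50% or more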
NR3A LBD binder: modulators (binders) of human NR3A ligand-binding domain | NR3A LBD differential scanning fluorimetry, Tm shift; 0% = protein alone, 100% = glycine-bound protein | Tm shift relative to glycine control, % at 25 µM | hit rate 2.5% among 340,000 | AID 1259313;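 active means melting temperature shift of at least 10% of the positive control shift, at one fixed dose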
SENP1 inh conf: SENP1 (human) inhibition, single concentration confirmation. shares compounds with SENP1 inh. recombinant SENP1, CyPet-SUMO1-YPet FRET cleavage. inhibition, % at 10 µM. hit rate 34% among 520; in the data active means inhibition mostly above about 35%, no sharp cut-off; inactive means mostly below about 32%
SENP1 kin conf: confirmation of human SENP1 SUMO protease inhibitors, kinetic; inhibition, % at 10 µM; hit rate 26% among 520; recombinant SENP1, CyPet-SUMO1-YPet FRET kinetic cleavage; shares compounds with SENP1 inh; in the data active means inhibition mostly above about 32%, no sharp cut-off; inactive means mostly below about 29%
Of the large screens only hits and unclear results are named; the others gave an inactive call (follow-up assays come after a bar, where shown). Hits are enriched below; roughly 4% of the tested compounds scored in any of these assays.

CCOc1cc(Br)cc(/C=C2\SC(=Nc3ccccc3)NC2=O)c1O	SENP1 inh 35.3 | SENP1 inh conf 69.4 | SENP1 kin conf 45.3
O=C1C2=C(SCCS2)C(=O)N1c1ccccc1	SENP1 inh 35.9 | SENP1 inh conf inactive | SENP1 kin conf inactive
COc1ccc2c(c1)[C@H]1[C@H](CO2)[C@H](c2ccccc2)[C@]2(C)C(=O)Nc3cc(C)ccc3C(=O)N12	none
Nc1nc(=O)n(C2CCC(CO)O2)cc1F (centres undefined)	none (no result: Arrestin-AP2 inh, H9c2 protect, NR3A LBD binder)
c1ccc2sc(-c3ccncc3)nc2c1	none
C=C1C(=O)N(C)CCC1C(CC)C(=O)OC (centres undefined)	none (no result: Arrestin-AP2 inh, NR3A LBD binder)
C[C@@H]1CCCCO[C@@H](CN(C)CC2CC2)[C@@H](C)CN([C@H](C)CO)C(=O)c2cc(N(C)C)ccc2O1	none (no result: Arrestin-AP2 inh, NR3A LBD binder)
CC(C)CC1C(=O)N(Cc2cn(CC3CCCCC3)nn2)CCS(=O)(=O)N1Cc1ccc(-c2cccc(C#N)c2)cc1 (centres undefined)	none
C=CCNc1nc(-c2ccc(Cl)cc2)cs1	none
COc1ccc(Cc2nnc(NC(=O)C3CC(=O)N(c4ccccc4)C3)s2)cc1OC (centres undefined)	none
C[C@H]1CN([C@@H](C)CO)C(=O)c2cc(-c3cccc(C#N)c3)cnc2O[C@H]1CN(C)C(=O)c1ccccn1	none (no result: Arrestin-AP2 inh, NR3A LBD binder)
CCSC1=N/C(=C\C=C2/Oc3ccccc3N2CC)C(=O)S1	SENP1 inh 43 | SENP1 inh conf inactive | SENP1 kin conf inactive
COc1cc(SC#N)ccc1N=Cc1c(C)[nH]n(-c2ccc(C)cc2C)c1=O	SENP1 inh 67 | SENP1 inh conf 38 | SENP1 kin conf 34
O=C(NC[C@@H]1CCCO1)c1cccc2c1C(=O)c1ccc(N3CCOCC3)cc1S2(=O)=O	SENP1 inh 76.1 | SENP1 inh conf 64.0 | SENP1 kin conf 41.4
CCCN(CCC)C(=O)Cn1c(=O)c2sccc2n2c(=S)sc(-c3ccccc3)c12	SENP1 inh 66 | SENP1 inh conf 47 | SENP1 kin conf inactive
COc1cc(/C=C2\SC(=S)N(CCC(=O)NCCc3ccccc3)C2=O)cc(OC)c1OC	SENP1 inh 35.2 | SENP1 inh conf inactive | SENP1 kin conf inactive
CCOC(=O)c1sc2nc(C)nc(NCc3ccc(F)cc3)c2c1C	SENP1 inh 36.4 | SENP1 inh conf inactive | SENP1 kin conf inactive
O=C(C[n+]1cccc2ccccc21)c1ccccc1	none
CN(C)c1nc(-c2ccc([N+](=O)[O-])cc2)cs1	SENP1 inh 46 | SENP1 inh conf inactive | SENP1 kin conf inactive
CCOC(=O)/C=C/c1cc(F)ccc1O	SENP1 inh 66.2 (no result: Arrestin-AP2 inh, hiPSC survival, H9c2 protect, FAS-TE inh, NR3A LBD binder) | SENP1 inh conf 39.8 | SENP1 kin conf 38.2
Nc1nonc1C(=O)N/N=C/c1cc(Br)ccc1O	none (no result: hiPSC survival, H9c2 protect, SENP1 inh, FAS-TE inh)
COCOc1ccc(C=O)c(O)c1	none
COc1ccc(N(C)C(=O)Nc2ccc3nsnc3c2)cc1	SENP1 inh 55.5 | SENP1 inh conf inactive | SENP1 kin conf inactive
COc1cc(OC)c(C2=NOC(C(=O)N3CCN(C(=O)c4ccco4)CC3)C2)cc1Cl (centres undefined)	none
O=C(Nc1cccc(C(=O)O)c1)/C(=C/c1ccc([N+](=O)[O-])cc1)NC(=O)c1ccccc1	none
O=S(=O)(Nc1cccc2ccccc12)c1cccs1	none
CC(=O)Nc1cccc(-c2cccc3nccn23)c1	none (no result: Arrestin-AP2 inh, NR3A LBD binder)
O=[N+]([O-])c1ccc(-c2cn3c(n2)SCC3)cc1	SENP1 inh 31.2 | SENP1 inh conf inactive | SENP1 kin conf inactive
O=C(CCCOc1ccccc1)Nc1cccc([N+](=O)[O-])c1	none
Cc1[nH]c(=S)c(C#N)c(-c2ccccc2)c1C(=O)Nc1ccccc1	SENP1 inh 55.1 | SENP1 inh conf inactive | SENP1 kin conf inactive
COc1ccc(NC2=Nc3cccc4cccc2c34)cc1	SENP1 inh 77.4 | SENP1 inh conf 57.4 | SENP1 kin conf inactive
Nc1cc2cccnc2cc1Cl	SENP1 inh 42.1 | SENP1 inh conf inactive | SENP1 kin conf inactive
COc1ccc(Nc2nnc(SCc3cc(=O)n4ccsc4n3)s2)cc1	H9c2 protect 63, SENP1 inh 31 | SENP1 inh conf 37 | SENP1 kin conf inactive
COc1ccc(S(=O)(=O)NC(=O)C2(C)CCN2C(=O)Cc2cc(C)cc(C)c2)cc1 (centres undefined)	none (no result: Arrestin-AP2 inh, NR3A LBD binder)
O=C(Nc1ccc(CN2CCCCC2)cc1)Nc1ccccc1Cl	none
Nc1c(-c2ccc(C(F)(F)F)cc2)nc2ncccn12	SENP1 inh 52.9 (no result: Arrestin-AP2 inh, hiPSC survival, H9c2 protect, FAS-TE inh, NR3A LBD binder) | SENP1 inh conf inactive | SENP1 kin conf inactive
NS(=O)(=O)c1ccc(CNC(=S)NC2CCCCC2)cc1	SENP1 inh 39.6 | SENP1 inh conf inactive | SENP1 kin conf inactive
Cc1cccc(C(C)C)c1NC(=O)COC(=O)c1cc2ccccc2oc1=O	none
Cc1cc(Oc2ccc(=O)n(C)n2)nc(SCC(N)=O)n1	SENP1 inh 38 | SENP1 inh conf inactive | SENP1 kin conf inactive
CCOCCCNS(=O)(=O)c1ccc(NC(=O)CN2C(=O)c3ccccc3C2=O)cc1	SENP1 inh 29 | SENP1 inh conf inactive | SENP1 kin conf inactive
CSc1ncc(CNc2cc([N+](=O)[O-])ccc2C)c(N)n1	SENP1 inh 37.4 | SENP1 inh conf inactive | SENP1 kin conf inactive
CCOc1cc([N+](=O)[O-])cc2c1C(=O)Nc1ccccc1O2	SENP1 inh 53.9 | SENP1 inh conf inactive | SENP1 kin conf inactive
CC(=O)Nc1sc2c(c1C#N)CCCC2	none
Cc1sc(Nc2ccc([N+](=O)[O-])cc2)nc1-c1c(C)n(C)n(-c2ccccc2)c1=O	SENP1 inh 38.1 | SENP1 inh conf inactive | SENP1 kin conf inactive
c1cc2c3c(cccc3c1)-c1cnccc1-2	none
O=C(CN1CCCCCC1)Nc1cccc([N+](=O)[O-])c1	none
O=C(NNC(=O)c1ccc(Cl)cc1Cl)c1ccc2ccccc2c1	none
N#C/C(=C/C1=C(N2CCOCC2)C(=C/c2cccc([N+](=O)[O-])c2)/CC1)C(=O)Nc1ccccc1F	SENP1 inh 73.0 | SENP1 inh conf inactive | SENP1 kin conf inactive
O=C(c1[nH]c(C(F)(F)F)nc1-c1ccccc1)N1CCC2(CC1)C(=O)NCN2c1ccccc1	none (no result: Arrestin-AP2 inh, NR3A LBD binder)
